ChEMBL document CHEMBL3804761, “Synthesis of a stable and orally bioavailable englerin analogue” (Bioorg Med Chem Lett, 2016)
Active and inactive are the calls of the source. The calls are words filed in the database; no cut-off is given here.

Tests used:
T47D = assay: Growth inhibition of human T47D cells incubated for 48 hrs by sulforhodamine B assay; assay type: functional; details: for CC50: read-out: pLC50 (the source's name) (converted); for TGI: read-out: pTGI (converted)
How it was run: (§1)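 Tested in the standard NCI 60-cell-line protocol with two-day drug exposure and a sulforhodamine B endpoint. Compounds were first screened at a single final concentration of 10 µM, reported as growth percent. They were then run as five 10-fold dilutions starting from a high concentration of 100 µM to give dose-response curves.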

[1] = Growth inhibition of human TK10 cells incubated for 48 hrs by sulforhodamine B assay; assay type: functional; details: TK-10, 48 h; for CC50: read-out: pLC50 (the source's name) (converted); for TGI: read-out: pTGI (converted); how it was run: as §1
[2] = Growth inhibition of human COLO205 cells incubated for 48 hrs by sulforhodamine B assay; assay type: functional; details: COLO 205, 48 h; for CC50: read-out: pLC50 (the source's name) (converted); for TGI: read-out: pTGI (converted)
How it was run: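 NCI 60-cell-line panel, standard protocol. Cells exposed to compound for two days, growth read by sulforhodamine B staining. Tested at five 10-fold dilutions, top concentration 100 µM, to give dose-response curves.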

EKVX [3] = assay: Growth inhibition of human EKVX cells assessed as cell growth at 10 uM incubated for 48 hrs by sulforhodamine B assay relative to control; assay type: functional; details: read-out: Activity
How it was run: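 Run in the standard NCI 60-cell-line screen. Cells were exposed to drug for two days, and the read-out was sulforhodamine B staining. Compound was tested at a single final concentration of 10 µM in every line, and results are reported as growth percent.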

[4] = Plasma concentration in mouse at 20 mg/kg, po administered through gavage after 4 hrs by LC-MS/MS analysis; assay type: ADME, organism-based
How it was run: (§2)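 Ten mice given 20 mg/kg by oral gavage in Labrasol (20 mg/mL solution). Two mice sacrificed at each of 5 min, 15 min, 1 h, 4 h and 8 h. Plasma measured by LC-MS/MS after acetonitrile precipitation with lorazepam internal standard on a C18 UPLC column (calibration 5-500 ng/mL). Mean of two animals per time point.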

[5] = Toxicity in po dosed mouse administered through gavage; assay type: organism-based; details: in vivo
EKVX [6] = assay: Growth inhibition of human EKVX cells incubated for 48 hrs by sulforhodamine B assay; assay type: functional
How it was run: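 Run in the NCI 60-cell-line protocol, with 2-day drug exposure and sulforhodamine B read-out. Dose-response testing used five 10-fold dilutions starting from a high concentration of 100 µM.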

[7] = Plasma concentration in mouse at 100 mg/kg, po administered through gavage after 30 mins by LC-MS/MS analysis; assay type: ADME, organism-based
How it was run: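 Oral gavage to mice in Labrasol vehicle (compound dissolved directly at 20 mg/mL); dose groups 5, 10, 50 and 100 mg/kg. Plasma sampled 30 min after dosing. Analysis by HPLC-MS/MS: acetonitrile protein precipitation with lorazepam internal standard, C18 UPLC column, calibration range 5-500 ng/mL.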

[8] = target: Protein kinase C (PKC) (Homo sapiens) (UniProt O94806+P41743+P17252+P05129+Q05655+P05771+Q05513+Q02156+P24723+Q15139+Q04759); assay: Activation of PKC in human 786-0 cells at 1 uM; assay type: cell-based
[9] = Plasma concentration in mouse at 20 mg/kg, po administered through gavage after 0.083 hrs by LC-MS/MS analysis; assay type: ADME, organism-based; how it was run: as §2
[10] = AUClast in mouse at 20 mg/kg, po administered through gavage up to 8 hrs by LC-MS/MS analysis; assay type: ADME, organism-based; set-up: time < 8 hr, dose 20 mg/kg, route oral; details: in vivo
How it was run: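 Mice received 20 mg/kg by oral gavage as a 20 mg/mL solution in Labrasol. Two mice were sacrificed at each of 5 min, 15 min, 1 h, 4 h and 8 h, ten mice in total. Plasma was precipitated with acetonitrile containing lorazepam internal standard and analysed by C18 UPLC-MS/MS, calibrated over 5-500 ng/mL. AUClast was calculated from these time points.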

[11] = Plasma concentration in mouse at 20 mg/kg, po administered through gavage after 1 hr by LC-MS/MS analysis; assay type: ADME, organism-based; how it was run: as §2
[12] = Plasma concentration in mouse at 20 mg/kg, po administered through gavage after 8 hrs by LC-MS/MS analysis; assay type: ADME, organism-based; how it was run: as §2
[13] = Plasma concentration in mouse at 20 mg/kg, po administered through gavage after 0.25 hrs by LC-MS/MS analysis; assay type: ADME, organism-based; how it was run: as §2

## CC(C)[C@@]12C[C@@H](NC(=O)CO)[C@@](C)(O1)[C@@H]1CC[C@@H](C)[C@H]1[C@@H]2OC(=O)/C=C/C1CCCCC1
T47D
  GI50: > 44.7 µM
  CC50: > 44.7 µM
  TGI: > 44.7 µM
[1]
  GI50: > 44.7 µM
  CC50: > 44.7 µM
  TGI: > 44.7 µM
[2]
  GI50: > 44.7 µM
  CC50: > 44.7 µM
  TGI: > 44.7 µM

## CC(C)[C@@]12C[C@@H](NC(=O)CO)[C@@](C)(O1)[C@@H]1CC[C@@H](C)[C@H]1[C@@H]2OC(=O)c1ccc2ccccc2c1
T47D
  GI50: 14.8 µM
  CC50: 56.2 µM
  TGI: 28.8 µM
[1]
  GI50: 19.1 µM
  CC50: 60.3 µM
  TGI: 33.9 µM
[2]
  GI50: 19.1 µM
  CC50: 61.7 µM
  TGI: 34.7 µM

## C/C(=C\C(=O)O[C@H]1[C@@H]2[C@H](C)CC[C@H]2[C@]2(C)O[C@@]1(C(C)C)C[C@H]2NC(=O)CO)c1ccccc1
T47D
  GI50: 20.4 µM
  CC50: > 100 µM
  TGI: > 100 µM
[1]
  GI50: 83.2 µM
  CC50: > 100 µM
  TGI: > 100 µM
[2]
  GI50: 22.9 µM
  CC50: > 100 µM
  TGI: 83.2 µM

## CC(C)[C@@]12C[C@@H](NC(=O)CO)[C@@](C)(O1)[C@@H]1CC[C@@H](C)[C@H]1[C@@H]2OC(=O)/C=C/c1ccccc1
T47D
  GI50: 19.1 µM
  CC50: > 50.1 µM
  TGI: > 50.1 µM
EKVX [3]
  growth at 10 µM: 69%
[4]
  concentration at 4 h: 59 ng/mL
[5]
  MTD: 50 mg/kg
EKVX [6]
  GI50: 11.2 µM
EKVX [6]; read-out: pLC50 (the source's name) (converted)
  CC50: > 50.1 µM
EKVX [6]; read-out: pTGI
  TGI: > 50.1 µM
[7]
  concentration at 0.5 h: ≤ 700 ng/mL
[1]
  GI50: 28.8 µM
  CC50: > 50.1 µM
  TGI: > 50.1 µM
[8]
  Activity: inactive
[9]
  concentration at 0.083 h: 10 ng/mL
[10]
  AUC(0-t) at 8 h: 524 ng·h/mL
[11]
  concentration at 1 h: 73.2 ng/mL
[2]
  GI50: 10.7 µM
  CC50: > 50.1 µM
  TGI: 26.3 µM
[12]
  concentration at 8 h: 67.8 ng/mL
[13]
  concentration at 0.25 h: 40.7 ng/mL
